Data published in ChEMBL document CHEMBL3097988, “Synthesis and characterization of new N-(4-(4-chloro-1H-imidazol-1-yl)-3-methoxyphenyl)amide/sulfonamide derivatives as possible antimicrobial and antitubercular agents” (2014).
≈ marks a conversion by molar mass, not a printed value.

Legend:
Type in all cases: functional
[1] = tested on: Staphylococcus aureus; assay: Ratio of ciprofloxacin MIC to compound MIC for Staphylococcus aureus ATCC 25923
[2] = tested on: Klebsiella pneumoniae; assay: Antimicrobial activity against Klebsiella pneumoniae ATCC 13883 after 16 to 18 hrs by serial plate dilution method
How it was run: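 Bacterial MIC by serial dilution in Mueller-Hinton broth adjusted to pH 5.0 with phosphate buffer. Tubes inoculated with standardized bacterial suspension, incubated 16–18 h at 37 °C. MIC read as lowest concentration with no visible growth. Range […] per mL. DMSO as negative control, ciprofloxacin as positive control.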

[3] = tested on: Mycolicibacterium fortuitum; assay: Antimicrobial activity against Mycobacterium fortuitum ATCC 19542 after 7 days by resazurin assay; settings: ATCC 19542, 168 h
[4] = tested on: Rhizopus; assay: Antimicrobial activity against Rhizopus sp. after 3 to 4 days by serial plate dilution method
How it was run: (§1)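 Fungal MIC by serial plate dilution. Sabouraud agar (peptone, D-glucose, agar; pH 5.7) plates seeded with saline spore suspension, dried 1 h at 37 °C. Wells punched and filled with compound in DMSO; DMSO-only control. Triplicate plates held 3–4 days at 37 °C; inhibition zone diameter measured. Amphotericin B positive control. Tested range […] per mL.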

[5] = tested on: Candida albicans; assay: Antimicrobial activity against Candida albicans after 3 to 4 days by serial plate dilution method; how it was run: as §1
[6] = tested on: Mycobacterium tuberculosis; assay: Antimicrobial activity against Mycobacterium tuberculosis H37Rv ATCC 27294 after 7 days by resazurin assay; settings: H37Rv ATCC 27294, 168 h
How it was run: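 Resazurin microtitre assay. Cultures were grown in Middlebrook 7H9 with 10% OADC and added to fresh medium in 96-well plates. Test compounds came from 2 mg/mL DMF stocks, with DMF-only controls. Plates were incubated 7 days at 37 °C, then resazurin was added and read after 1 h at 37 °C. MIC was the lowest concentration preventing the blue-to-pink change.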

[7] = tested on: Mycobacterium tuberculosis; assay: Antimicrobial activity against Mycobacterium tuberculosis H37Rv ATCC 27294 at 1 to 100 ug/ml after 7 days by resazurin assay
How it was run: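 Preliminary screen at three concentrations (1, 10 and 100) by resazurin microtitre assay. Cultures were grown in Middlebrook 7H9 with 10% OADC, and compounds came from 2 mg/mL DMF stocks with DMF controls. Plates were incubated 7 days at 37 °C, and resazurin colour was read after 1 h. Inhibition was scored as no blue-to-pink change.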

[8] = tested on: Klebsiella pneumoniae; assay: Ratio of ciprofloxacin MIC to compound MIC for Klebsiella pneumoniae ATCC 13883
[9] = tested on: Aspergillus flavus; assay: Antimicrobial activity against Aspergillus flavus after 3 to 4 days by serial plate dilution method; how it was run: as §1
[10] = tested on: Staphylococcus aureus; assay: Antimicrobial activity against Staphylococcus aureus ATCC 25923 after 16 to 18 hrs by […]
[11] = tested on: Escherichia coli; assay: Antimicrobial activity against Escherichia coli ATCC 25922 after 16 to 18 hrs by […]
[12] = tested on: Mycolicibacterium smegmatis; assay: Antimicrobial activity against Mycobacterium smegmatis (MC2) ATCC 19420 after 7 days by resazurin assay; settings: (MC2) ATCC 19420, 168 h

| SMILES | Ratio [1] | MIC [2] | MIC [3] | MIC [4] | MIC [5] | MIC [6] | inhibition (INH) [7] | Ratio [8] | MIC [9] | MIC [10] | MIC [11] | MIC [12] |
| --- | --- | --- | --- | --- | --- | --- | --- | --- | --- | --- | --- | --- |
| COc1cc(NS(=O)(=O)Cc2cccc(C(F)(F)F)c2)ccc1-n1cnc(Cl)c1 | 1 | 4 µg/mL (≈ 8.97 µM) | 10 µg/mL (≈ 22.4 µM) | 128 µg/mL (≈ 287 µM) | 64 µg/mL (≈ 144 µM) | 1.25 µg/mL (≈ 2.8 µM) | 90% | 2 | 32 µg/mL (≈ 71.8 µM) | 4 µg/mL (≈ 8.97 µM) | 64 µg/mL (≈ 144 µM) |  |
| COc1cc(NS(=O)(=O)c2cc(F)cc(C(F)(F)F)c2)ccc1-n1cnc(Cl)c1 | 1 | 8 µg/mL (≈ 17.8 µM) | 10 µg/mL (≈ 22.2 µM) | 16 µg/mL (≈ 35.6 µM) | 8 µg/mL (≈ 17.8 µM) | 0.625 µg/mL (≈ 1.39 µM) | 95% | 1 | 8 µg/mL (≈ 17.8 µM) | 4 µg/mL (≈ 8.89 µM) | 4 µg/mL (≈ 8.89 µM) | 10 µg/mL (≈ 22.2 µM) |
| COc1cc(NS(=O)(=O)c2ccc(C(F)(F)F)cc2)ccc1-n1cnc(Cl)c1 | 1 | 8 µg/mL (≈ 18.5 µM) | 10 µg/mL (≈ 23.2 µM) | 16 µg/mL (≈ 37.1 µM) | 8 µg/mL (≈ 18.5 µM) | 0.625 µg/mL (≈ 1.45 µM) | 95% | 1 | 16 µg/mL (≈ 37.1 µM) | 4 µg/mL (≈ 9.26 µM) | 16 µg/mL (≈ 37.1 µM) | 1.25 µg/mL (≈ 2.89 µM) |
| COc1cc(NS(=O)(=O)c2c(F)ccc(C(F)(F)F)c2Cl)ccc1-n1cnc(Cl)c1 | 1 | 8 µg/mL (≈ 16.5 µM) | 10 µg/mL (≈ 20.7 µM) | 16 µg/mL (≈ 33 µM) | 8 µg/mL (≈ 16.5 µM) | 0.625 µg/mL (≈ 1.29 µM) | 90% | 1 | 16 µg/mL (≈ 33 µM) | 4 µg/mL (≈ 8.26 µM) | 4 µg/mL (≈ 8.26 µM) | 1.25 µg/mL (≈ 2.58 µM) |
